This is an account of results in ChEMBL document CHEMBL4265975, “Synthesis, biological evaluation and molecular modeling of a novel series of fused 1,2,3-triazoles as potential anti-coronavirus agents” (Bioorg Med Chem Lett, 2018).

Data set [1] has as its system Human alphaherpesvirus 1. Description: Antiviral activity against Herpes simplex virus 1 KOS infected in human HEL cells assessed as inhibition of virus-induced cytopathic effect after 3 days by microscopic method. Format: functional, organism-based. The settings on record: Human alphaherpesvirus 1, KOS, 72 h. (Cytopathic effects are the visible damage that an infection or toxin causes in cultured cells.)

The test system of data set [2] is Human adenovirus 2. Kind of data set: Antiviral activity against Human adenovirus 2 infected in human HEL cells assessed as inhibition of virus-induced cytopathic effect after 3 days by microscopic method. It is filed as functional, organism-based. The conditions noted are these: Human mastadenovirus C, 72 h. The method in brief:
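HEL cells were infected with adenovirus 2 for 2 h. Residual virus was then removed and the cells were incubated with medium containing graded compound concentrations for 3 days at 37°C. Virus-induced cytopathogenicity was scored microscopically.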

The nature of data set [3]: Selectivity index, ratio of MCC for HEL cells to EC50 for Human adenovirus 2 infected in HEL cells. Format: toxicity, cell-based. The settings on record: read-out: Selectivity Index. The method in brief: (§1)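 SI is MCC divided by EC50. […] MCC was measured in parallel on HEL cells seeded at 5 x 10^3 cells/well, as the lowest concentration causing microscopically visible alteration of cell morphology. The top concentration tested was 100 µM.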

Data set [4] concerns Human alphaherpesvirus 1. Kind of data set: Antiviral activity against acyclovir-resistant TK-defecient Herpes simplex virus 1 KOS infected in human HEL cells assessed as inhibition of virus-induced cytopathic effect after 3 days by microscopic method. The settings on record: Human alphaherpesvirus 1, KOS, 72 h. It is filed as functional, organism-based.
The nature of data set [5]: Selectivity index, ratio of MCC for HEL cells to EC50 for Human coronavirus 229E infected in HEL cells. Format: toxicity, cell-based. The settings on record: read-out: Selectivity Index. The method in brief:
as §1

Data set [6] in a line: Selectivity index, ratio of MCC for HEL cells to EC50 for Herpes simplex virus 2 strain G infected in HEL cells. It is filed as toxicity, cell-based. The conditions noted are these: human, read-out: Selectivity Index. The method in brief: as §1
Data set [7] can be described thus: Cytotoxicity against HEL cells assessed as alteration in cell morphology after 3 days by microscopic method. Format: cell-based. The settings on record: human. The method in brief:
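HEL cells were seeded at 5 x 10^3 cells/well and exposed to graded compound concentrations, up to 100 μM, in parallel with the antiviral assay. Cell morphology was examined by light microscopy. MCC is the minimum concentration causing a microscopically detectable alteration of normal cell morphology.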

In data set [8] the test system is Human alphaherpesvirus 2. Description: Antiviral activity against Human herpesvirus 2 strain G infected in human HEL cells assessed as inhibition of virus-induced cytopathic effect after 3 days by microscopic method. Format: functional, organism-based. The conditions noted are these: Human alphaherpesvirus 2, strain G, 72 h.
Data set [9] is described as follows: Selectivity index, ratio of MCC for HEL cells to EC50 for Herpes simplex virus 1 KOS infected in HEL cells. It is filed as toxicity, cell-based. The settings on record: human, read-out: Selectivity Index. The method in brief: as §1
Data set [10] in a line: Selectivity index, ratio of MCC for HEL cells to EC50 for acyclovir-resistant TK-defecient Herpes simplex virus 1 KOS infected in HEL cells. The conditions noted are these: human, read-out: Selectivity Index. Format: toxicity, cell-based. The method in brief:
as §1

Data set [11] concerns Human coronavirus 229E. Kind of data set: Antiviral activity against Human coronavirus 229E infected in HEL cells assessed as reduction in virus-induced pathogenicity after 3 days by microscopic method. It is filed as functional, organism-based. The conditions noted are these: 72 h.
Data set [12] deals with Vaccinia virus. Kind of data set: Antiviral activity against Vaccinia virus infected in human HEL cells assessed as inhibition of virus-induced cytopathic effect after 3 days by microscopic method. Format: functional, organism-based. The settings on record: Orthopoxvirus vaccinia, 72 h.
Data set [13] is described as follows: Selectivity index, ratio of MCC for HEL cells to EC50 for Vaccinia virus infected in HEL cells. Format: toxicity, cell-based. The conditions noted are these: human, read-out: Selectivity Index. The method in brief: as §1

Structures are written as SMILES.

Broadly, the EC50 is the concentration needed to bring the measured effect to its halfway point. `CCOC(=O)C1(Cc2ccccc2)CN(c2ccccc2)Cc2nnn(CCCCCO)c21` (stereo not given): the EC50 in [1], in data set [2], in [4], in data set [8], in [11] and in data set [12] was greater than 100 µM throughout. For the same molecule, the selectivity ratio in data set [3], in [5], in data set [6], in data set [9], in data set [10] and in data set [13] was greater than 8 in each case. The MCC at 72 h in data set [7] was greater than 100 µM.
Consider `CCOC(=O)C1(Cc2ccccc2)CN(c2ccccc2)Cc2nnn(Cc3c(F)cccc3Cl)c21` (stereo not given), for which the EC50 in data set [1], in data set [2], in [4], in data set [8], in [11] and in data set [12] was greater than 100 µM throughout. For the same molecule, the selectivity ratio in data set [3], in data set [5], in data set [6], in data set [9], in data set [10] and in [13] was greater than 8 in each case. Also, in data set [7], the MCC at 72 h was greater than 100 µM.
As for `CCOC(=O)C1(Cc2ccc(F)cc2)CN(c2ccccc2)Cc2nnn(Cc3cccc(F)c3)c21` (stereo not given), the EC50 in [1], in [2], in data set [4], in data set [8], in data set [11] and in data set [12] was greater than 100 µM throughout. The selectivity ratio in data set [3], in data set [5], in [6], in [9], in [10] and in data set [13] was greater than 8 in each case. The MCC at 72 h in [7] was greater than 100 µM.
As for `CCOC(=O)C1(Cc2ccc(F)cc2)CN(c2ccccc2)Cc2nnn(Cc3ccc(Cl)c(Cl)c3)c21` (stereo not given), the EC50 in data set [1] is greater than 100 µM; in data set [2], greater than 100 µM; in data set [4], greater than 100 µM; in [8], greater than 100 µM; in [11], 9.45 µM; in data set [12], greater than 100 µM. Besides, the selectivity ratio in [3], in data set [5], in data set [6], in data set [9], in [10] and in data set [13] was greater than 8 each time. The MCC at 72 h in [7] was greater than 100 µM.
Turning to `CCOC(=O)C1(Cc2ccccc2)CN(c2ccccc2)Cc2nnn(CCc3ccc(OC)cc3)c21` (stereo not given), the EC50 in data set [1], in data set [2], in data set [4], in data set [8], in data set [11] and in data set [12] was greater than 100 µM in each case. The selectivity ratio in [3], in [5], in data set [6], in data set [9], in [10] and in data set [13] was greater than 8 in each case. Further, in data set [7], the MCC at 72 h is no less than 20 µM.
With `COc1ccccc1CCn1nnc2c1CCN(c1ccccc1)C2`, the EC50 in [1], in data set [2], in data set [4], in [8], in data set [11] and in data set [12] was greater than 100 µM in each case. The selectivity ratio in [3], in data set [5], in [6], in data set [9], in data set [10] and in data set [13] was greater than 8 throughout. Further, the MCC at 72 h in data set [7] is no less than 100 µM.
As for `CCOC(=O)C1(Cc2ccccc2)CN(c2ccccc2)Cc2nnn(CCc3cc4ccccc4[nH]3)c21` (stereo not given), the EC50 in [1] was greater than 100 µM; in data set [2], greater than 100 µM; in data set [4], greater than 100 µM; in data set [8] it was greater than 100 µM; in data set [11] it was 9.45 µM; in data set [12], greater than 100 µM. The selectivity ratio in [3], in data set [5], in [6], in data set [9], in data set [10] and in data set [13] was greater than 8 throughout. Moreover, the MCC at 72 h in data set [7] was greater than 100 µM.
Regarding `COc1ccc(CCn2nnc3c2CCN(c2ccccc2)C3)cc1`, the EC50 in [1], in data set [2], in [4], in data set [8], in [11] and in data set [12] was greater than 100 µM throughout. Moreover, the selectivity ratio in [3], in data set [5], in data set [6], in data set [9], in data set [10] and in [13] was greater than 8 throughout. In data set [7], the MCC at 72 h is greater than 100 µM.
On to `CCCCCCCCn1nnc2c1C(Cc1ccccc1)(C(=O)OCC)CN(c1ccccc1)C2` (stereo not given), for which the EC50 in data set [1], in data set [2], in data set [4], in [8], in data set [11] and in data set [12] was greater than 100 µM throughout. Further, the selectivity ratio in data set [3], in data set [5], in data set [6], in [9], in data set [10] and in [13] was greater than 8 each time. Besides, the MCC at 72 h in data set [7] is no less than 20 µM.
As to `CCOC(=O)C1(Cc2ccccc2)CN(c2ccccc2)Cc2nnn(CCc3ccccc3OC)c21` (stereo not given), the EC50 in [1], in data set [2], in data set [4], in data set [8], in data set [11] and in data set [12] was greater than 100 µM throughout. Also, the selectivity ratio in [3], in data set [5], in [6], in data set [9], in [10] and in [13] was greater than 8 throughout. Besides, in [7], the MCC at 72 h is no less than 100 µM.
As to `CCOC(=O)C1(Cc2ccccc2)CN(c2ccccc2)Cc2nnn(Cc3ccco3)c21` (stereo not given), the EC50 in [1], in data set [2], in data set [4], in data set [8], in data set [11] and in data set [12] was greater than 100 µM in each case. Moreover, the selectivity ratio in [3], in data set [5], in data set [6], in data set [9], in data set [10] and in [13] was greater than 8 in each case. Also, the MCC at 72 h in data set [7] was found to be 100 µM.
As for `c1ccc(N2CCc3c(nnn3CC3CC3)C2)cc1`, the EC50 in data set [1], in data set [2], in data set [4], in data set [8], in data set [11] and in [12] was greater than 100 µM each time. The selectivity ratio in [3], in [5], in data set [6], in data set [9], in data set [10] and in data set [13] was greater than 8 in each case. In addition, the MCC at 72 h in data set [7] is greater than 100 µM.
`Nc1nc2c(ncn2COCCO)c(=O)[nH]1` [ACYCLOVIR]: the MCC at 72 h in [7] was greater than 250 µM. In addition, the EC50 in [12] was greater than 250 µM.
Turning to `O=c1[nH]c(=O)n([C@H]2C[C@H](O)[C@@H](CO)O2)cc1/C=C/Br` [BRIVUDINE], the MCC at 72 h in data set [7] was greater than 250 µM. Further, in [12], the 50% effective concentration (EC50) came to 3.8 µM.
As for `Nc1ccn(C[C@@H](CO)OCP(=O)(O)O)c(=O)n1` [CIDOFOVIR], the EC50 in data set [1] stood at 4.5 µM; in data set [2] it was 22 µM; in [4] it was 2.8 µM; in [8], 3.4 µM; in [12] it was 85 µM. In addition, in data set [7], the MCC at 72 h was greater than 250 µM.
Turning to `Nc1nc2c(ncn2COC(CO)CO)c(=O)[nH]1` [GANCICLOVIR], the MCC at 72 h in data set [7] is greater than 100 µM. Also, the EC50 in data set [12] is greater than 100 µM.
In the case of `Nc1ccn([C@H]2CC[C@@H](CO)O2)c(=O)n1` [ZALCITABINE], the EC50 in [2] came out at 50 µM. Besides, the MCC at 72 h in [7] is greater than 250 µM.
